# Compounds with a hit are over-represented: about 0.83% of the library has one in this group of screens.
# OXTR potentiate: human OXTR potentiation | 320,000 compounds, 0.061% hits | P30559 | CHO-OTR cells, Fluo-8 calcium fluorescence, potentiator mode; 0% = oxytocin EC15, 100% = EC100 | activation, % at 3 µM;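 active means activation above that plate's cutoff, the mean activation of tested compounds plus 3 SD, cut at about 6.6% in these data, passing the limit was not always enough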
#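 test system = CHO-OTR cells, human receptor | compound = single-point 3.0 µM | schedule = 6 min compound pre-incubation at room temperature, 100 s kinetic read | signal = Fluo-8 no-wash calcium dye fluorescence, excitation 470-495 nm, emission 515-575 nm | repeats = single well per compound, singlicate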
# zfTRPN1 agonist: activates the zebrafish TRPN1 channel | HEK293 zebrafish TRPN1-YFP, Fluo-8 calcium fluorescence; 100% = response to 87 µM carbachol | activation, % at 3 µM | 220,000 compounds, 0.18% hits | AID 1424;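 active means activation above its plate's cutoff, the mean activation of test wells on that plate plus 3 SD, cut at about 19% in these data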
#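 Assay system: Zebrafish TRPN1-YFP in HEK293 cells | Incubation: Dye loading 1 h at 37 °C, then 30 min room temperature | Measured by: Kinetic Fluo-8 fluorescence, ex 470-495, em 515-575 nm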
# V1aR counter: V1a receptor agonism, counter-screen for OXTR agonists. P37288. CHO-V1R cells, Fluo-8 calcium fluorescence, agonist mode; 0% DMSO, 100% 3 nM vasopressin. activation, % at 3 µM. 320,000 compounds, 0.25% hits. AID 2797;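 active means activation above the mean activation of all tested compounds plus 3 SD, per screening run, cut at about 20% in these data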;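 further: signal is peak over basal fluorescence ratio across a 100 second FLIPR read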
# TRPML3 agonist: activates the human TRPML3 channel; Q8TDD5; HEK293 TRPML3-YFP, Fluo-8 calcium fluorescence; 100% = the carbachol control signal; activation, % at 3 µM; 220,000 compounds, 0.29% hits; AID 1448;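 active means activation above its plate's cutoff, the mean activation of the plate's test wells plus 3 SD, cut at about 12% in these data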
# Target sequence (Q8TDD5 whole entry, looked up): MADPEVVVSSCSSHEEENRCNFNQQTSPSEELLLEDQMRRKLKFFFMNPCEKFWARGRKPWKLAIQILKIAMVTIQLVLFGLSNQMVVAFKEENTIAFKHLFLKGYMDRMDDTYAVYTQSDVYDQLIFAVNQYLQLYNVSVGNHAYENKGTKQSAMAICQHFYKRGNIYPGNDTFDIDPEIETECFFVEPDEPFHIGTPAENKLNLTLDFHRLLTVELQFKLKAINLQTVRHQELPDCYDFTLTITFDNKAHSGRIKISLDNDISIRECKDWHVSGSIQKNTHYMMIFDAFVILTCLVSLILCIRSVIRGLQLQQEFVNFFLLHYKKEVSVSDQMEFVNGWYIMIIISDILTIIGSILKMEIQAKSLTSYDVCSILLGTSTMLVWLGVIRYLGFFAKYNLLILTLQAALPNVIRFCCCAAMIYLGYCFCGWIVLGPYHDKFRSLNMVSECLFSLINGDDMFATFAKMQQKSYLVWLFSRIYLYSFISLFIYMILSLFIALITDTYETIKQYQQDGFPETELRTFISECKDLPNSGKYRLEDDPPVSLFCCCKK
#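 Test system: TRPML3-YFP stable HEK293 cells. Doses: single point at 3 µM. Incubation: dye loading 1 h 37 °C then 30 min ambient, 125 s read. Signal: Fluo-8 calcium dye fluorescence, ex 470-495, em 515-575 nm. Measure: percent activation from peak-to-basal fluorescence ratio, scaled between DMSO and carbachol.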
# CRFR2-BP ag: agonists of human CRF-binding protein/CRF-R2 receptor complex; HEK293 CRF-R2/CRF-BP, calcium dye fluorescence (FLIPR); percent of saturating CRF peptide response; activation, % at 13.2 µM; 350,000 compounds, 0.46% hits; AID 588473;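 active means activation of at least 50%, plus an integration ratio under a set limit after plate pattern correction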
# OXTR ag: agonists of human oxytocin receptor. P30559. CHO-OTR cells, Fluo-8 calcium fluorescence; normalized: DMSO 0%, oxytocin 100%. activation, % at 3 µM. 320,000 compounds, 0.32% hits. AID 2435;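 active means activation above the mean of all tested compounds plus 3 SD, cutoff set per screening run, cut at about 20% in these data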;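 further: peak over basal fluorescence ratio from a 100 s FLIPR kinetic read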
# A number is an active result; n = inactive; x = no result given; + = active, no number.
SMILES,OXTR potentiate,zfTRPN1 agonist,V1aR counter,TRPML3 agonist,CRFR2-BP ag,OXTR ag
CN(c1ccccc1)S(=O)(=O)c1ccc(C(=O)N2CCCC2)cc1,n,x,n,x,n,n
CCOc1cccc(-c2c(C(=O)N/N=C/c3ccsc3)nnn2-c2nonc2N)c1,n,x,24,x,n,25
CC1CC1c1ccc(/C=C(\C#N)C(=O)Nc2ccc(Cl)cc2)o1 (configuration not stated),n,n,n,n,n,n
CCOc1ccc(NC(=O)/C(C#N)=C\c2ccc(N3CCCC3)c(C)c2)cc1,x,x,x,x,99,x
Cc1cnc(C(=O)Nc2ccc(C)c(S(=O)(=O)N3CCCCCC3)c2)cn1,x,x,x,x,n,x
CC(C)NC(=O)N(C)C[C@@H]1OCc2cnnn2CCCC(=O)N([C@H](C)CO)C[C@@H]1C,x,x,x,x,n,x
CC(=O)Oc1oc(-c2ccccc2)nc1C=Nc1ccccc1,n,n,n,n,57,n
FC(F)(F)c1cnc(NNC(=S)Nc2ccccc2Cl)c(Cl)c1,n,29,n,17,89,n
COc1ccc2c3c(cccc13)C(=O)CC2,x,x,x,x,139,x
COc1ccc(NC(=O)/C(C#N)=C/c2ccc(Br)o2)cc1,n,n,n,n,n,n
O=C(COc1ccc(F)cc1)N(Cc1cccs1)C1CCS(=O)(=O)C1 (configuration not stated),n,x,n,x,66,n
C=C1C(=O)C23C(O)C1CCC2C12CCCC(C)(COC(C)=O)C1C(O)C3(O)OC2 (configuration not stated),x,x,x,x,n,x
COc1ccc(S(=O)(=O)N2CC3C4C=CC(C4)C3C2)cc1 (configuration not stated),n,n,n,56,n,n
O=c1ccc2c(-c3ccccc3)c3ccc(O)cc3oc-2c1,n,x,+,x,178,850
CCOC(=O)c1c(C)n(-c2ccccc2)c2ccc(OCCN(C)C)cc12,n,x,n,x,n,n
CCOc1cc(C=C2C(=O)c3ccccc3C2=O)ccc1OCC(=O)Nc1ccc(C)cc1,n,n,n,n,113,n
CCOc1ccccc1NC(=O)c1ccc(Cl)c(NC(=O)CC(c2ccccc2)c2ccccc2)c1,n,n,n,n,n,n
COc1ccc(N(C)C(=O)c2ccc3nc(-c4ccccc4)c(-c4ccccc4)nc3c2)cc1,n,n,n,n,n,n
COc1ccccc1N/C=C/c1onc(C)c1[N+](=O)[O-],n,n,n,n,89,n
Cc1cc(/C=N/NC(N)=S)c(O)c(/C=N/NC(N)=S)c1,n,41,n,16,157,n
CCOC(=O)N1CCC(NC(=O)CC2C(=O)NCCN2Cc2ccccc2)CC1 (configuration not stated),n,x,n,x,n,n
O=[N+]([O-])c1ccc(N2N=C(c3ccco3)CC2c2ccccc2)cc1 (configuration not stated),n,n,n,n,51,n
Cc1ccc(S(=O)(=O)/N=C(/Nc2ccc(O)c(C(=O)O)c2)c2ccccc2)cc1,n,x,n,x,n,n
CN(C)c1ccc2nc3c(=O)[nH]c(=O)nc-3n(CC(O)C(O)C(O)CO)c2c1 (configuration not stated),n,x,35,x,n,23
CC(c1ccccc1C(O)(c1ccccc1)c1ccccc1)N(C)C (configuration not stated),n,22,48,15,93,43
SMILES,OXTR potentiate,zfTRPN1 agonist,V1aR counter,TRPML3 agonist,CRFR2-BP ag,OXTR ag
COc1ccc(Cl)cc1-c1nc(SCC(=O)NCC2CCCO2)n[nH]1 (configuration not stated),n,x,n,x,n,n
CC(C)(C)c1ccc(OCC(=O)NCC(c2cccs2)N2CCOCC2)cc1 (configuration not stated),n,x,n,x,n,n
CC(O)CN(CC(C)O)c1ccc2c(c1)Cc1cc([N+](=O)[O-])ccc1-2 (configuration not stated),x,x,x,x,197,x
CCOc1ccc(N(C)S(=O)(=O)c2ccc(-c3cc(C)no3)s2)cc1,n,x,n,x,n,n
O=C1CCC/C(=N/NC(=O)c2sc3ccccc3c2Cl)C1,n,n,32,n,53,n
Cc1c(/C=N/NC(=O)C(NC(=O)c2ccc3c(c2)OCO3)C(C)C)c2ccccc2n1C (configuration not stated),n,n,n,n,96,n
CN(C)CCCN(C(=O)COc1ccccc1)c1nc2ccc(Cl)cc2s1,n,n,n,n,n,n
O=C(O)c1ccccc1-c1ccc(/C=C/c2cc(C(F)(F)F)[nH]c(=O)n2)o1,x,81,x,28,170,x
CCC(C)c1ccccc1N1CC(C(=O)Nc2ccc(S(=O)(=O)N3CCOCC3)cc2)CC1=O (configuration not stated),n,x,n,x,n,n
N#Cc1ccccc1S(=O)(=O)N1CCN(C(=O)[C@H](Cc2ccccc2)NC(=O)c2ccco2)CC1,n,x,n,x,n,n
Nc1ccc2nc3c(=O)n(C4CCCCC4)c(=O)[nH]c3nc2c1,n,79,159,43,167,91
CCCn1c(N)c(C(=O)CSc2nnc(C3CC3)n2C2CC2)c(=O)[nH]c1=O,n,x,n,x,n,n
CCCCN1C(=O)/C(=C/C=C2\SCCN2C)SC1=S,x,n,x,n,81,x
Cc1ncc(C(O)c2ccc(N(C)C)cc2)n1Cc1ccccc1 (configuration not stated),x,x,x,x,n,x
CCCCCC(=O)N1C[C@@H](O)[C@H](n2cc(COC(=O)c3ccccc3)nn2)C[C@@H]1c1ccccc1,x,x,x,x,n,x
O=C(COC(=O)CSc1cc(Cl)ccc1Cl)NCc1ccc2c(c1)OCO2,n,n,n,n,52,n
Cc1ccc(C(=O)Nc2cccc3cccnc23)cc1C,n,x,n,x,n,n
O=C(CCN=C1NS(=O)(=O)c2ccccc21)Nc1ccc(F)cc1Cl,n,x,n,x,n,n
O=C(CCNS(=O)(=O)c1ccccc1)NNC(=O)COc1ccccc1F,n,x,n,x,n,n
O=C(N/C(=C\c1ccccc1)C(=O)N1CCOCC1)c1ccccc1Br,n,x,n,x,n,n
CCOc1ccc(NS(=O)(=O)c2ccc(NC(=S)NC(C)=O)cc2)cc1,n,n,27,n,n,29
CCCCc1cc(O)c(CCCC)c(O)c1,n,52,81,36,100,86
CCCCC(=O)NNC(=S)NC(=O)c1ccc(C)cc1,n,n,n,n,135,n
COc1cccc(C(=O)Cn2c(Br)nc3c2c(=O)n(C)c(=O)n3C)c1,n,n,n,n,n,n
COc1cccc(CN2CCN(Cc3cc4ccccc4[nH]3)CC2CCO)c1 (configuration not stated),n,28,n,n,57,n
Cc1ccc(N=C2NC(=O)/C(=C/c3cn(C)c4ccccc34)S2)cc1C,n,n,n,n,64,n
COc1ccc(NC(=O)C(c2cc3c(cc2[N+](=O)[O-])OCO3)N(C)c2ccccc2)cc1 (configuration not stated),n,n,n,n,90,n
